IMP-1 inhibitor – IMP-1 metallo-beta-lactamase inhibitors, primary screen, biochemical, epi-absorbance readout, Pseudomonas aeruginosa enzyme; purified IMP-1, nitrocefin hydrolysis, epi-absorbance fluorescence; inhibition, % at 5.6 µM; hit rate 0.45% among 290,000; AID 1556, 2009;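 active means inhibition above the mean plus 3 SD of all compounds in the same screening run, cut at about 4.5% in these data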;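 further: 0% = IMP-1 with DMSO and 100% = DMSO wells lacking enzyme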
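System: Purified IMP-1 | Read-out basis: Percent enzyme inhibition | Controls: IMP-1 with DMSO as 0%, enzyme-free DMSO as 100% | Replicates: One well per compound | Doses: 5.6 µM nominal single concentration | Detection: Epi-absorbance fluorescence, 480 nm excitation, 530 nm emission | Incubation: 25 °C, 15 min preincubation, 25 min reaction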
PLCg1 inh – PLC-gamma1 enzyme inhibitors, primary screen, biochemical, fluorescence, purified enzyme; hit rate 0.84% among 370,000; fluorogenic substrate; inhibition, % at 12.2 µM; 1-phosphatidylinositol 4,5-bisphosphate phosphodiesterase gamma-1 (Homo sapiens), P19174; in the data active means inhibition above about 9.5%
Target sequence (P19174 whole entry, looked up): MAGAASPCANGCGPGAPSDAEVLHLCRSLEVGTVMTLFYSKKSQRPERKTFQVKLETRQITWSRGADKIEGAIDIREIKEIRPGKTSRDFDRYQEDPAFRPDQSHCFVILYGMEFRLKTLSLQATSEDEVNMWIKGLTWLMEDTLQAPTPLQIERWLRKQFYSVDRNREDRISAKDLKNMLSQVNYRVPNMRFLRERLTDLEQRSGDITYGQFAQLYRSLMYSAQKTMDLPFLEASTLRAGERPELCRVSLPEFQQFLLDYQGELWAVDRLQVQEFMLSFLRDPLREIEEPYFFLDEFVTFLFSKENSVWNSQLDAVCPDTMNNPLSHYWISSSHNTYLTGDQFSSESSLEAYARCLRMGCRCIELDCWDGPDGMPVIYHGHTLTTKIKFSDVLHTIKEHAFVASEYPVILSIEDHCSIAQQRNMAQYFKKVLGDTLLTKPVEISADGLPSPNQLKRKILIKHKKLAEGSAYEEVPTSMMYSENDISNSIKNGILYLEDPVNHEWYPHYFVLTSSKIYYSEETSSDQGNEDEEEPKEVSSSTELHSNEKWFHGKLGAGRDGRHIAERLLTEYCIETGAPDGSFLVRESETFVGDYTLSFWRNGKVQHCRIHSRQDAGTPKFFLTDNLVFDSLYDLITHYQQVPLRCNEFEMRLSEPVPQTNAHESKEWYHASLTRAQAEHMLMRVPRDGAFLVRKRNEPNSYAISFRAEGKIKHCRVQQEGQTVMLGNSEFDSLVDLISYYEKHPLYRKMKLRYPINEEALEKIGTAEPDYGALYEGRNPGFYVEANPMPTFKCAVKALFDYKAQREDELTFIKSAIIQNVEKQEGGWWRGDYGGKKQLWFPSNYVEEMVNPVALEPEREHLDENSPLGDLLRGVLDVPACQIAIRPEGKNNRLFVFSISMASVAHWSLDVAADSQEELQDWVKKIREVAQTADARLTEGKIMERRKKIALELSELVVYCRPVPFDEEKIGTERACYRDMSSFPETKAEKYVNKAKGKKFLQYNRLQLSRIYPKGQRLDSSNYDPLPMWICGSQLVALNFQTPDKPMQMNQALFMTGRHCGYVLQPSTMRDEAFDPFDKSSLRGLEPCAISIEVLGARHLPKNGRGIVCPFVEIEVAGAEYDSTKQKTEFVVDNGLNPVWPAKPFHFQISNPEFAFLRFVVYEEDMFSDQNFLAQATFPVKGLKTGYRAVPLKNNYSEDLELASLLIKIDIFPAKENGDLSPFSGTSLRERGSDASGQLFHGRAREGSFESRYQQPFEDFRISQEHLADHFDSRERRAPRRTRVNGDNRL
PvdQ inh – P. aeruginosa PvdQ acylase inhibitors, primary screen, biochemical, fluorescence, plate reader and imaging, single point; purified PvdQ acylase; AID 488965, 2010; PvdQ acylase [Pseudomonas aeruginosa LESB58]; hit rate 0.063% among 340,000; inhibition, % at 10 µM; in the data active means inhibition above about 30%, passing the limit was not always enough;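 further: 0% = vehicle neutral wells and 100% = reference inhibitor wells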
VIM-2 inhibitor – VIM-2 metallo-beta-lactamase inhibitors, primary screen, biochemical, epi-absorbance readout, Pseudomonas aeruginosa enzyme; AID 1527, 2009; hit rate 0.89% among 290,000; inhibition, % at 5.6 µM; purified VIM-2, nitrocefin hydrolysis, epi-absorbance fluorescence;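 active means inhibition above the mean of all tested compounds plus 3 SD, cutoff set per screening run, cut at about 7.5% in these data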;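 further: red hydrolysis product quenches plate fluorescence so inhibitors raise well fluorescence; 0% = enzyme with DMSO and 100% = DMSO without enzyme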
PLCb3 inh – human PLC-beta3 inhibitors, primary screen, biochemical, fluorescence; hit rate 0.18% among 370,000; AID 720704, 2013; Purified PLC-beta3, fluorogenic substrate; inhibition, % at 12.2 µM; in the data active means inhibition above about 11%;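 further: 0% = median of compound wells on plate and 100% = full blocker control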
Starred values were filed as active, the others as inactive; . = no result given. Rows were chosen to be rich in hits. Some 2% of all compounds tested hit in one or more screens of this group.

SMILES | IMP-1 inhibitor | PLCg1 inh | PvdQ inh | VIM-2 inhibitor | PLCb3 inh
COc1ccc(OC(=O)N(C)C[C@H]2OCc3cnnn3CCCC(=O)N([C@@H](C)CO)C[C@@H]2C)cc1 | . | 3 | . | . | 0
CCNC(=O)[C@H]1O[C@@H](n2cnc3c(N)ncnc32)[C@H](O)[C@@H]1O | 0 | 1 | -4 | -3 | 1
Cc1ccc(C(=O)N[C@@H](C)CN2C3=NC[C@@H](Cc4ccccc4)N3C[C@H]2Cc2ccc(O)cc2)cc1Br | -2 | 13* | . | -3 | 5
O=C(NC1CN2CCC1CC2)c1cc(Cl)c([N+](=O)[O-])c2nc[nH]c12 (stereo not given) | -2 | 2 | -7 | 10* | 2
CCOc1ccc(NC(=O)c2c(O)[nH]c(=O)[nH]c2=O)cc1 | . | 0 | -11 | . | 4
O=C1NC(=O)C(=Cc2ccc(-c3ccc(S(=O)(=O)N4CCOCC4)cc3)o2)C(=O)N1 | 5.4* | -1 | -13 | -1 | -3
C[N+]12CCC(CC1)C(C(O)(c1ccccc1)c1cccs1)C2 (stereo not given) | 12* | 2 | -14 | -2 | 4
N#Cc1ccc(C(=O)N2Cc3cnnn3-c3ccccc3C2C#N)cc1 (stereo not given) | . | -4 | -1 | . | -6
C[N+]1=C(N)NC2=C3CCCCC3ONC2C1 (stereo not given) | . | -5 | . | . | -5
O=C1NC(=O)C(CCc2ccncc2)(c2ccccc2)C(=O)N1 | 6.1* | 3 | -18 | -5 | 3
CC1(C)OC(c2ccccc2)=C/C(=C/C=C2C(=O)NC(=O)NC2=O)O1 | 4.6* | -49 | 14 | 5 | -60
CNc1ccc2nc3ccccc3[n+](C)c2c1 | -8 | -6 | -10 | 8.0* | -12
C=C1[C@@H](C)C2[C@H](Cc3ccccc3)NC(=O)[C@]23[C@H](OC(C)=O)/C=C/[C@@](C)(O)C(=O)[C@@H](C)C/C=C/[C@H]3[C@@H]1O (stereo not given in full) | . | 4 | . | . | 2
O=[N+]([O-])c1ccc2c(c1)C(c1ccccc1)=NCCN2 | -3 | 2 | -9 | -2 | -6
Cc1ccsc1/C=C1\C(=O)NC(=S)N(C)C1=O | 2 | -3 | -15 | 1 | -4
C=C(C=O)CC1CC(O)[C@]2(C)OC3CC4OC5C[C@]6(C)O[C@]7(C)CCC8OC9C[C@]%10(C)OC%11C(C)=CC(=O)OC%11CC%10OC9C[C@@H](C)C8OC7CC6O[C@]5(C)C/C=C\C4OC3CC2O1 (stereo not given in full) | . | -3 | . | . | 2
COc1ccc(C(C)=O)cc1CC(C(=O)c1ccc(Br)cc1)N(C)C (stereo not given) | 6.0* | -6 | 6 | 2 | -7
C=CCN(CC#CCO)Cc1ccc(OC)cc1OC | . | -3 | . | . | -1
C=CCn1c(O)c(C(C)=NC2CC2)c(=O)[nH]c1=O | -3 | -1 | 5 | -3 | 5
C[C@]12CC[C@@H]3c4ccc(O)c(O)c4CC[C@H]3[C@@H]1CC[C@@H]2O | 14* | 2 | -4 | 1 | -6
CC(Cc1ccccc1)NC(=O)Cc1ccc([N+](=O)[O-])cc1 (stereo not given) | -2 | 9.8* | -11 | -4 | 0
O=C1C(=O)c2cccc3cccc1c23 | 5.1* | -1 | -15 | 0 | 0
C[C@H](NC(=O)OCc1ccccc1)C(=O)NC(Cc1ccccc1)P(=O)(Oc1ccccc1)Oc1ccccc1 (stereo not given in full) | . | 1 | . | . | 2
CC(Cl)(Cl)/C(=N/P(=S)(N1CCOCC1)N1CCOCC1)N1CCOCC1 | -3 | 4 | -4 | -2 | -7
CCC1(c2ccccc2)C(=O)NC(=O)NC1=O | . | 2 | -4 | . | 1
SMILES | IMP-1 inhibitor | PLCg1 inh | PvdQ inh | VIM-2 inhibitor | PLCb3 inh
Cc1cc(OCC(=O)N2CCC(C(N)=O)CC2)c2c3c(c(=O)oc2c1)CCCC3 | -3 | -10 | -8 | 8.6* | -11
CC(NC(=O)OCc1ccccc1)[P+](=O)O (stereo not given) | . | 0 | . | . | 6
Nc1ccnn1C1CCNCC1 | 25* | 1 | -14 | -1 | 0
CC(=O)c1ccc2c(c1)C1C(Cl)C(Sc3ccccc3[N+](=O)[O-])CC1C(c1ccccc1)N2 (stereo not given) | 5.7* | -8 | 11 | 3 | -15
COc1ccc([C@@H]2C[C@H]3[C@@H](CN2)CON3C)cc1 | . | 0 | . | . | 0
CCOC(=O)CC[C@@H]1CC[C@]2(CCCN(Cc3cccnc3)C2)O1 | . | 0 | . | . | 0
Cc1ccc(-c2nc(N(C)C3CCN(C)CC3)c3ccccc3n2)cc1 | -3 | -14 | 2 | 11* | -19
C=CCn1c(O)c(C(C)=NC2CCN(Cc3ccccc3)CC2)c(=O)[nH]c1=O | -3 | 0 | . | 8.7* | -5
CC(C)(C)NC(=O)C1CN=C(c2ccccc2)c2cc(Cl)ccc2N1C(=O)C1CCC1 (stereo not given) | . | -5 | . | . | -3
Cc1cc(OC(C)C(=O)NCc2cccnc2)c2c3c(c(=O)oc2c1)CCC3 (stereo not given) | -3 | -26 | -16 | 8.4* | -41
COC(=O)C1C=C2c3cccc4[nH]cc(c34)CC2N(C)C1 (stereo not given) | 6.8* | . | . | 6 | .
CCOC(=O)c1ccc(NC(=O)c2c(O)[nH]c(=O)[nH]c2=O)cc1 | 78* | 1 | -9 | 59* | -1
O=P(O)(O)Cc1c(Cl)cccc1Cl | 0 | 0 | -13 | 12* | -1
Cc1nc2c(=O)n(C)c(=O)nc-2n(C)n1 | -4 | 60* | -11 | 0 | 6
O=P(O)(O)Cc1ccccc1OP(=O)(c1ccccc1)c1ccccc1 | -2 | 4 | 2 | 9.9* | 5
Cc1cc(OC(C)C(=O)NCC(O)c2ccccc2)c2c3c(c(=O)oc2c1)CCC3 (stereo not given) | 0 | -122 | 6 | 3 | -224
CC(NC(=O)OCc1ccccc1)P(=O)(Oc1ccccc1)Oc1ccccc1 (stereo not given) | . | -2 | . | . | 0
Cc1cc(=O)oc2cc(OCC(=O)N3CCN(Cc4ccc5c(c4)OCO5)CC3)ccc12 | 0 | -11 | 6 | 9.7* | -18
CC(C)C(C(=O)NC(C)(C)C)N1C(=O)CN=C(c2ccccc2)c2ccccc21 (stereo not given) | . | -2 | . | . | 1
Cc1c(C=C2C(=O)N(C)C(=S)N(C)C2=O)c2ccccc2n1CC(=O)NCC1CCCO1 (stereo not given) | 19* | -7 | -25 | -4 | -18
Nc1c2c(nc3sc4c(c13)CCCC4)CCCC2 | -4 | -6 | -14 | 12* | -7
C[C@]12CC[C@H]3[C@@H](CCC4=CC(=O)CC[C@@H]43)[C@@H]1CC[C@@H]2O | . | -4 | -11 | . | -4
O=C(Cn1cc(C=C2C(=O)NC(=O)NC2=O)c2ccccc21)NCC1CCCO1 (stereo not given) | -2 | -5 | 6 | 0 | -6
CN1C(=O)/C(=C/c2ccc(Cl)s2)C(=O)NC1=S | 9.7* | -3 | -13 | 2 | -9

Bioassay records (PubChem BioAssay)
